Measurements: PMC8200842 (The Journal of General Physiology, 2021)
Several values for one entry are separate records, joined by “and”; a condition that tells them apart may be missing. Equal entries are not always repeated. Where two headings read alike, the source gives them in different places. Marks after values point to notes of the source that are not given here.

Assays:
Format in all cases: binding
MelBSt = MelBSt (Salmonella typhimurium, UniProt P30878); settings: for ΔΔH: from 15°C to 30°C
D55C MelBSt mutant = D55C MelBSt mutant (Salmonella typhimurium, UniProt P30878, D55C); experiment: Thermal denaturation by CD spectroscopy; settings: D55C MelBSt 10 µM, component at 50 mM in CD buffer, ellipticity at 210 nm
WT MelBSt = WT MelBSt (Salmonella typhimurium, UniProt P30878); experiment: Thermal denaturation by CD spectroscopy; settings: for 10% unfolding / 50% unfolding (Tm) / 90% unfolding: WT MelBSt 10 µM, component at 50 mM in CD buffer, ellipticity at 210 nm; for denaturation completed faster than in the absence of salt / ΔTm: WT MelBSt; for denaturation completed faster than in the absence of salt: above 60°C, nonspecific salt effect; for ΔTm: difference in Tm compared with apo
Outline: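 Samples sat in a 1-mm cuvette. Ellipticity at 210 nm was recorded from 25–80°C at 1°C intervals, ramping 1°C/min, and expressed as percent unfolded. Tm is the half-maximal ellipticity decrease by curve fitting. Data are SEM; unpaired t test, P<0.05.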

[1] = MelBSt with 50 mM melibiose (MelBSt/Mel binary complex), 15°C
[2] = MelBSt with 50 mM melibiose (MelBSt/Mel binary complex), 20°C
[3] = MelBSt with 50 mM melibiose (MelBSt/Mel binary complex), 25°C
[4] = MelBSt with 50 mM melibiose (MelBSt/Mel binary complex), 30°C
[5] = binding to MelBSt/Mel binary complex
[6] = MelBSt with 100 mM NaCl (MelBSt/Na^+ binary complex), 15°C
[7] = MelBSt with 100 mM NaCl (MelBSt/Na^+ binary complex), 20°C
[8] = MelBSt with 100 mM NaCl (MelBSt/Na^+ binary complex), 25°C
[9] = MelBSt with 100 mM NaCl (MelBSt/Na^+ binary complex), 30°C
[10] = MelBSt with 100 mM NaCl (MelBSt/Na^+ binary complex), 35°C
[11] = apo MelBSt, range over 15°C, 20°C, 25°C and 30°C
[12] = binding to MelBSt/Na^+ binary complex

## [Na+] [Na^+]
MelBSt; [1]
  Entropy change (−TΔS): -12.59 ± 0.26 kJ/mol
  Free energy change (ΔG): -23.29 ± 0.20 kJ/mol
  Kd: 0.06 ± 0.01 mM
  ΔH: -10.70 ± 0.06 kJ/mol
MelBSt; [2]
  Entropy change (−TΔS): -8.11 ± 0.03 kJ/mol
  Free energy change (ΔG): -23.24 ± 0.17 kJ/mol
  Kd: 0.07 ± 0.01 mM
  ΔH: -15.14 ± 0.15 kJ/mol
MelBSt; [3]
  Entropy change (−TΔS): -3.82 ± 0.03 kJ/mol
  Free energy change (ΔG): -22.55 ± 0.82 kJ/mol
  Kd: 0.12 ± 0.04 mM
  ΔH: -18.74 ± 0.80 kJ/mol
MelBSt; [4]
  Free energy change (ΔG): -22.95 ± 0.74 kJ/mol
  Kd: 0.12 ± 0.03 mM
  ΔH: -22.17 ± 0.52 kJ/mol
MelBSt; apo MelBSt
  difference in apo MelBSt binding affinities between Na^+ and melibiose: at least 20 fold
  ΔΔH: ~20 kJ/mol
MelBSt; apo MelBSt (main buffer), 15°C
  Entropy change (−TΔS): 17.56 ± 1.30 kJ/mol
  Free energy change (ΔG): -18.18 ± 0.39 kJ/mol
  Kd: 0.51 ± 0.08 mM
  ΔH: -35.75 kJ/mol and -35.75 ± 0.90 kJ/mol
MelBSt; apo MelBSt (main buffer), 20°C
  Entropy change (−TΔS): 10.06 ± 0.02 kJ/mol
  Free energy change (ΔG): -18.13 ± 0.49 kJ/mol
  Kd: 0.6 ± 0.1 mM
  ΔH: -28.20 ± 0.43 kJ/mol
MelBSt; apo MelBSt (main buffer), 25°C
  Entropy change (−TΔS): 3.65 ± 0.31 kJ/mol
  Free energy change (ΔG): -18.46 ± 0.42 kJ/mol
  Kd: 0.59 ± 0.12 mM
  ΔH: -22.11 ± 0.80 kJ/mol
MelBSt; apo MelBSt (main buffer), 30°C
  Entropy change (−TΔS): -1.98 ± 1.62 kJ/mol
  Free energy change (ΔG): -18.00 ± 0.22 kJ/mol
  Kd: 0.79 ± 0.07 mM
  ΔH: -16.02 kJ/mol and -16.02 ± 1.40 kJ/mol
MelBSt; [5]
  −ΔSConf: 148.74 J/mol·K
  −ΔSMix: 33.00 J/mol·K
  −ΔSSolv: −194.56 J/mol·K
  −ΔSSum at °25 C: −12.82 J/mol·K
MelBSt; binding to apo MelBSt
  −ΔSConf: −354.89 J/mol·K
  −ΔSMix: 33.00 J/mol·K
  −ΔSSolv: 334.13 J/mol·K
  −ΔSSum at °25 C: 12.24 J/mol·K
D55C MelBSt mutant
  10% unfolding: 46.35 ± 0.25 °C
  50% unfolding (Tm): 56.75 ± 0.25 °C
  90% unfolding: 66.51 ± 0.31 °C
WT MelBSt
  10% unfolding: 49.07 ± 0.28 °C
  50% unfolding (Tm): 54.83 ± 0.03 °C
  90% unfolding: 60.06 ± 0.29 °C
  denaturation completed faster than in the absence of salt: 4–5 °C
  ΔTm: 1.54 (<0.05) °C

## [K+] [K^+]
D55C MelBSt mutant
  10% unfolding: 46.51 ± 0.71 °C
  50% unfolding (Tm): 56.15 ± 0.16 °C
  90% unfolding: 65.07 ± 0.06 °C
WT MelBSt
  10% unfolding: 46.06 ± 0.02 °C
  50% unfolding (Tm): 53.34 ± 0.04 °C
  90% unfolding: 59.94 ± 0.69 °C
  denaturation completed faster than in the absence of salt: 4–5 °C
  ΔTm: 0.05 ^d (>0.05 ^e) °C

## OC[C@H]1O[C@H](OCC2O[C@@H](O)[C@H](O)[C@@H](O)[C@@H]2O)[C@H](O)[C@@H](O)[C@H]1O (stereo partly shown) [Mel, melibiose]
MelBSt; [6]
  Entropy change (−TΔS): -9.61 ± 0.67 kJ/mol
  Free energy change (ΔG): -16.43 ± 0.03 kJ/mol
  Kd: 1.05 ± 0.01 mM
  ΔH: -6.46 ± 0.43 kJ/mol
MelBSt; [7]
  Entropy change (−TΔS): -7.37 ± 0.99 kJ/mol
  Free energy change (ΔG): -17.09 ± 0.40 kJ/mol
  Kd: 0.95 ± 0.13 mM
  ΔH: -9.72 ± 0.59 kJ/mol
MelBSt; [8]
  Entropy change (−TΔS): -4.75 ± 0.26 kJ/mol
  Free energy change (ΔG): -16.71 ± 0.03 kJ/mol
  Kd: 1.18 ± 0.01 mM
  ΔH: -11.97 ± 0.23 kJ/mol
MelBSt; [9]
  Entropy change (−TΔS): -2.98 ± 0.31 kJ/mol
  Free energy change (ΔG): -16.55 ± 0.07 kJ/mol
  Kd: 1.41 ± 0.04 mM
  ΔH: -13.57 ± 0.24 kJ/mol
MelBSt; [10]
  Entropy change (−TΔS): -1.09 ± 0.23 kJ/mol
  Free energy change (ΔG): -16.23 ± 0.20 kJ/mol
  Kd: 1.78 ± 0.14 mM
  ΔH: -15.16 ± 0.44 kJ/mol
MelBSt; apo MelBSt (main buffer), 15°C
  Entropy change (−TΔS): 14.64 ± 4.30 kJ/mol
  Free energy change (ΔG): -11.27 ± 0.27 kJ/mol
  Kd: 9.15 ± 1.06 mM
  ΔH: -25.91 ± 4.58 kJ/mol
MelBSt; apo MelBSt (main buffer), 15°C, listed as melibiose
  ΔH: -25.91 kJ/mol
MelBSt; apo MelBSt (main buffer), 20°C
  Entropy change (−TΔS): 11.92 ± 4.97 kJ/mol
  Free energy change (ΔG): -11.34 ± 0.26 kJ/mol
  Kd: 9.59 ± 1.01 mM
  ΔH: -23.26 ± 5.23 kJ/mol
MelBSt; apo MelBSt (main buffer), 25°C
  Entropy change (−TΔS): 8.35 ± 6.71 kJ/mol
  Free energy change (ΔG): -11.29 ± 0.58 kJ/mol
  Kd: 10.8 ± 2.49 mM
  ΔH: -19.64 ± 6.13 kJ/mol
MelBSt; apo MelBSt (main buffer), 30°C
  Entropy change (−TΔS): 5.59 ± 5.66 kJ/mol
  Free energy change (ΔG): -10.81 ± 0.22 kJ/mol
  Kd: 13.8 ± 1.18 mM
  ΔH: -16.40 ± 5.45 kJ/mol
MelBSt; apo MelBSt (main buffer), 30°C, listed as melibiose
  ΔH: -16.40 kJ/mol
MelBSt; apo MelBSt
  ΔΔH: ~10 kJ/mol
MelBSt; [11]
  Kd: 9 to 13 mM
  binding free energy ΔG: -11.27 to -10.81 kJ/mol
MelBSt; [12]
  −ΔSConf: 59.86 J/mol·K
  −ΔSMix: 33.00 J/mol·K
  −ΔSSolv: −108.78 J/mol·K
  −ΔSSum at °25 C: −15.92 J/mol·K
MelBSt; binding to apo MelBSt
  −ΔSConf: −169.20 J/mol·K
  −ΔSMix: 33.00 J/mol·K
  −ΔSSolv: 164.61 J/mol·K
  −ΔSSum at °25 C: 28.41 J/mol·K
MelBSt; binding to apo MelBSt, slope of ΔH versus temperature 15-30°C
  ΔCp: 643.01 ± 26.92 J/mol·K
D55C MelBSt mutant
  50% unfolding (Tm): >80 °C
WT MelBSt
  10% unfolding: 45.95 ± 0.47 °C
  50% unfolding (Tm): 54.07 ± 0.07 °C
  90% unfolding: 64.24 ± 0.42 °C
  ΔTm: 0.78 (<0.05) °C
